# Test system: MCF7; call rule not given here
# Test: The compound was tested for antiproliferative activity against MCF-7 human breast cancer cells; In active
# Format: functional, cell-based
# Summary of the method: (§1)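 MCF-7 human breast cancer cells, MTT assay. Growth inhibition expressed as % of control absorbance after 6 days incubation. IC50 read graphically as the concentration giving a 50% decrease in cell growth. Mean of three experiments; deviations within ±5%.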
row,Structure (SMILES),IC50
1,O=C1CC(c2ccccc2)Oc2c1ccc(O)c2O (stereo not drawn),Not Active

# Test system: MCF7
# Test: The compound was tested for antiproliferative activity against MCF-7 human breast cancer cells
# Format: functional, cell-based
# Summary of the method: as §1
row,Structure (SMILES),IC50 [µM]
1,COc1ccc(C(=O)/C=C/c2ccccc2)c(O)c1,26.8
2,COc1cc(O)c(C(=O)/C=C/c2ccccc2)c(OC)c1 [FLAVOKAWAIN B],20
3,O=C(/C=C/c1ccccc1)c1ccc(O)c(O)c1O,22.2
4,COc1cccc(O)c1C(=O)/C=C/c1ccccc1,18.3
5,"O=c1cc(-c2ccccc2)oc2c(O)c(O)ccc12 [7,8-DIHYDROXYFLAVONE]",27.5
6,O=C(/C=C/c1ccccc1)c1ccccc1O [2'-HYDROXYCHALCONE],28.4
7,"O=C(/C=C/c1ccccc1)c1ccc(O)cc1O [2',4'-DIHYDROXYCHALCONE]",16.3
8,COc1ccc2c(c1)OC(c1ccccc1)CC2=O (stereo not drawn),35.7
9,COc1cc(O)c(C(=O)/C=C/c2ccccc2)c(O)c1,> 60
10,COc1cc(OC)c2c(c1)OC(c1ccccc1)CC2=O (stereo not drawn) [DIMETHYLPINOCEMBRIN],36
11,COc1cccc2c1C(=O)CC(c1ccccc1)O2 (stereo not drawn),35.7
12,COc1ccc(O)c(C(=O)/C=C/c2ccccc2)c1,29.2
